Reference: ChEMBL document CHEMBL5696444 (Nat Commun, 2017)

Legend:
[1] = biological target: Dual specificity mitogen-activated protein kinase kinase 1 (Homo sapiens) (UniProt Q02750); assay: Inhibition of MAP2K1 (unknown origin) at 1000 nM in the presence of ATP by Kinome scan method relative to control
[2] = tested on: HCT-116; assay: Induction of cell cycle arrest in human HCT-116 cells assessed as G0/G1 phase at 10 uM incubated for 24 hrs by flow cytometry analysis (Rvb=35.7%); format: functional
[3] = tested on: HCT-116; assay: Induction of cell cycle arrest in human HCT-116 cells assessed as S phase at 10 uM incubated for 24 hrs by flow cytometry analysis (Rvb=46.4%); format: functional
[4] = biological target: T1, Dual specificity tyrosine-phosphorylation-regulated kinase 1B (Homo sapiens, UniProt Q9Y463); assay: Inhibition of DYRK1B (unknown origin) using ULight-MBP peptide as substrate incubated for 10 mins in presence of ATP incubated for 45 mins by LANCE Ultra kinase assay
Target sequence in this assay (Q9Y463 whole entry): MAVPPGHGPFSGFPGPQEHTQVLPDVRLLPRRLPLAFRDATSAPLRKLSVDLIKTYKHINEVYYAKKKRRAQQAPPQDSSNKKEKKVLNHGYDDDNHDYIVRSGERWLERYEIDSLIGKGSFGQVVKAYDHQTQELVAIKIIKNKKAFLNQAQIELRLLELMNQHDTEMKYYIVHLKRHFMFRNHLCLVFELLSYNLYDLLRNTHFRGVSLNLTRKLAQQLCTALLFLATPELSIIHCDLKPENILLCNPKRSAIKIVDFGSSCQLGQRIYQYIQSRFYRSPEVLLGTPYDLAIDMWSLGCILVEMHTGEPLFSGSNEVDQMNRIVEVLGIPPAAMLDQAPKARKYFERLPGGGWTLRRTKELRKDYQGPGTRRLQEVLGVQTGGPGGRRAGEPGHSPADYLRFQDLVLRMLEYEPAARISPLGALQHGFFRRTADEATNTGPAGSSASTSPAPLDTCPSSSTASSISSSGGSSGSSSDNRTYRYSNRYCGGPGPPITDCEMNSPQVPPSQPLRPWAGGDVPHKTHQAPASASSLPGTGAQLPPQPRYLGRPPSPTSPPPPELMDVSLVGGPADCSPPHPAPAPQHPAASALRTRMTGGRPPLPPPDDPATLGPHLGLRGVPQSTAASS

[5] = biological target: Dual specificity tyrosine-phosphorylation-regulated kinase 1A (Homo sapiens, UniProt Q13627); assay: Inhibition of DYRK1A (unknown origin) at 123 nM in the presence of ATP by Kinome scan method relative to control; conditions: time > 6.0 hrs
[6] = tested on: HCT-116; assay: Induction of cell cycle arrest in human HCT-116 cells assessed as G2/M phase at 5 uM incubated for 24 hrs by flow cytometry analysis (Rvb=17.9%); format: functional
[7] = tested on: HCT-116; assay: Induction of apoptosis in human HCT-116 cells assessed as late apoptosis at 0.1 uM incubated for > 6 hrs by annexin V/PI staining based analysis (Rvb=6.12%); format: functional
[8] = tested on: HCT-116; assay: Induction of apoptosis in human HCT-116 cells assessed as viable cells at 0.5 uM incubated for > 6 hrs by annexin V/PI staining based analysis (Rvb=90.04%); format: functional; conditions: read-out: Activity
[9] = biological target: Dual specificity tyrosine-phosphorylation-regulated kinase 4 (Homo sapiens) (UniProt Q9NR20); assay: Inhibition of DYRK4 (unknown origin) at 123 nM in the presence of ATP by Kinome scan method relative to control; conditions: time > 6.0 hrs
[10] = tested on: HCT-116; assay: Induction of cell cycle arrest in human HCT-116 cells assessed as S phase at 0.1 uM incubated for 24 hrs by flow cytometry analysis (Rvb=46.4%); format: functional
[11] = biological target: PI3-kinase p110-alpha/p85-alpha (Homo sapiens) (UniProt P27986+P42336); assay: Inhibition of PIK3CA/PIK3R1 (unknown origin) at 1000 nM in the presence of ATP by Kinome scan method relative to control; format: protein-complex assay
[12] = biological target: Homeodomain-interacting protein kinase 2 (Homo sapiens) (UniProt Q9H2X6); assay: Inhibition of HIPK2 (unknown origin) at 1000 nM in the presence of ATP by Kinome scan method relative to control
Sequence of Homeodomain-interacting protein kinase 2 (Homo sapiens) (Q9H2X6 whole entry, looked up): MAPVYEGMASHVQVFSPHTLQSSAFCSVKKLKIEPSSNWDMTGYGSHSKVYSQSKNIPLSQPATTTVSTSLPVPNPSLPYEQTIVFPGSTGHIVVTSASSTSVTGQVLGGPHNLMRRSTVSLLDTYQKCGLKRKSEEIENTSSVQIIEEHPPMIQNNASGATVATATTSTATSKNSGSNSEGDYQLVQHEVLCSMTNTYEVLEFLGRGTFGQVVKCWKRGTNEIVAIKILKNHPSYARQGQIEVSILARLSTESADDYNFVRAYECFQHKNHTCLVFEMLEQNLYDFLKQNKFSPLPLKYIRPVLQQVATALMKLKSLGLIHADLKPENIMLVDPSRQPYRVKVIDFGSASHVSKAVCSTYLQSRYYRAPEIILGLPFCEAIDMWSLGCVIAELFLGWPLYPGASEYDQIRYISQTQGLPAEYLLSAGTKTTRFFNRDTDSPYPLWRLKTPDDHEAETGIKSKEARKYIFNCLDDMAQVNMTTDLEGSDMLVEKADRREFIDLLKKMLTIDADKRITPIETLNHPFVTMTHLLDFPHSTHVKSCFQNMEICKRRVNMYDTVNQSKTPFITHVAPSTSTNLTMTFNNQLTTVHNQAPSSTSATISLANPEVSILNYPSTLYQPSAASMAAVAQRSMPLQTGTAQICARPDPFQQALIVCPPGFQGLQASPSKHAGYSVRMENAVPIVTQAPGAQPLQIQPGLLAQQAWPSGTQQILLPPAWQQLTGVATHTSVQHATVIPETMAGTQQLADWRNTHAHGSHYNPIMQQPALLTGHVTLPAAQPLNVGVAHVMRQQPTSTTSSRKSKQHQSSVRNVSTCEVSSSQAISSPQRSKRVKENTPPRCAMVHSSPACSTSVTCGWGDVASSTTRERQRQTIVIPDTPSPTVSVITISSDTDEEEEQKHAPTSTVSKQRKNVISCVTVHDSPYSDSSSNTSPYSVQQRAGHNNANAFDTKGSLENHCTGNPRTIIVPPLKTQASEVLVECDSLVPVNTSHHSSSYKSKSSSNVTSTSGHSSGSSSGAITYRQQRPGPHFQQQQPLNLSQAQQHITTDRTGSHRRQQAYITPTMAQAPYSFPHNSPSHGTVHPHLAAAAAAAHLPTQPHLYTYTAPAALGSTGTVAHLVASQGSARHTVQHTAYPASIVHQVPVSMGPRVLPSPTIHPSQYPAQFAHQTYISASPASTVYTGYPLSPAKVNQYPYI

[13] = biological target: Dual specificity mitogen-activated protein kinase kinase 1 (Homo sapiens) (UniProt Q02750); assay: Inhibition of MAP2K1 (unknown origin) at 100 nM in the presence of ATP by Kinome scan method relative to control
[14] = biological target: Aurora kinase A (Homo sapiens) (UniProt O14965); assay: Inhibition of AURKA (unknown origin) at 1000 nM in the presence of ATP by Kinome scan method relative to control
Sequence of Aurora kinase A (Homo sapiens) (O14965 whole entry): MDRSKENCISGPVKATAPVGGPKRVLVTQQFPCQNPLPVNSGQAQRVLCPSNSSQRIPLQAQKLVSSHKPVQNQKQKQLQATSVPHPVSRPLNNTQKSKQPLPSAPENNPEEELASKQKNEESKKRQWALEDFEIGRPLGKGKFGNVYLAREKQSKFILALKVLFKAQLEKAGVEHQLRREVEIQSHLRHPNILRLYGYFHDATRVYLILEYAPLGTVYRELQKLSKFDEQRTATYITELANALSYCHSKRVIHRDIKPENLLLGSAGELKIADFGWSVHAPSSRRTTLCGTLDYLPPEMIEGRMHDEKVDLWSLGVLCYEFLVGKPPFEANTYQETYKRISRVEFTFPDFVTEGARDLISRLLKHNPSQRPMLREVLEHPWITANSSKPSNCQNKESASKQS

[15] = biological target: Homeodomain-interacting protein kinase 2 (Homo sapiens) (UniProt Q9H2X6); assay: Inhibition of HIPK2 (unknown origin) at 100 nM in the presence of ATP by Kinome scan method relative to control
[16] = tested on: HCT-116; assay: Induction of cell cycle arrest in human HCT-116 cells assessed as sub G0/G1 phase at 10 uM incubated for 6 hrs by flow cytometry analysis (Rvb=1.6%); format: functional
[17] = biological target: T1, Dual specificity tyrosine-phosphorylation-regulated kinase 1B; assay: Inhibition of DYRK1B (unknown origin) at 123 nM in the presence of ATP by Kinome scan method relative to control; conditions: time > 6.0 hrs
Target sequence in this assay (Q9Y463 whole entry, looked up): as the sequence (Q9Y463 whole entry) above

[18] = tested on: HCT-116; assay: Induction of cell cycle arrest in human HCT-116 cells assessed as S phase at 0.5 uM incubated for 24 hrs by flow cytometry analysis (Rvb=46.4%); format: functional
[19] = biological target: Dual specificity tyrosine-phosphorylation-regulated kinase 3 (Homo sapiens) (UniProt O43781); assay: Inhibition of DYRK3 (unknown origin) at 123 nM in the presence of ATP by Kinome scan method relative to control; conditions: time > 6.0 hrs
[20] = tested on: HCT-116; assay: Induction of cell cycle arrest in human HCT-116 cells assessed as G2/M phase at 1 uM incubated for 24 hrs by flow cytometry analysis (Rvb=17.9%); format: functional
[21] = biological target: Glycogen synthase kinase-3 beta (Homo sapiens) (UniProt P49841); assay: Inhibition of GSK3B (unknown origin) at 1000 nM in the presence of ATP by Kinome scan method relative to control
Sequence of Glycogen synthase kinase-3 beta (Homo sapiens) (P49841 whole entry, looked up): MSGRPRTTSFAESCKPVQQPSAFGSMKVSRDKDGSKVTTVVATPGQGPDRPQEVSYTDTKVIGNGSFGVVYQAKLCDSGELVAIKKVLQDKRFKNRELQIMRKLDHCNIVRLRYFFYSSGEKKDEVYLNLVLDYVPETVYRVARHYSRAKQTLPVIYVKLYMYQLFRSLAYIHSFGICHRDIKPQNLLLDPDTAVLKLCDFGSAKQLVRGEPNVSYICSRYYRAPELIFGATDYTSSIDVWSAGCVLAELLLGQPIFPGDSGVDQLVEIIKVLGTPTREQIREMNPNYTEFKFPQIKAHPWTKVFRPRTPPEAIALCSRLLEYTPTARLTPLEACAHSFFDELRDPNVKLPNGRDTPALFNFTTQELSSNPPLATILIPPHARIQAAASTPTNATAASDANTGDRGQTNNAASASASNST

[22] = tested on: HCT-116; assay: Induction of apoptosis in human HCT-116 cells assessed as viable cells at 10 uM incubated for > 6 hrs by annexin V/PI staining based analysis (Rvb=90.04%); format: functional; conditions: read-out: Activity
[23] = biological target: Mitogen-activated protein kinase 9 (Homo sapiens) (UniProt P45984); assay: Inhibition of MAPK9 (unknown origin) at 100 nM in the presence of ATP by Kinome scan method relative to control
Sequence of Mitogen-activated protein kinase 9 (Homo sapiens) (P45984 whole entry, looked up): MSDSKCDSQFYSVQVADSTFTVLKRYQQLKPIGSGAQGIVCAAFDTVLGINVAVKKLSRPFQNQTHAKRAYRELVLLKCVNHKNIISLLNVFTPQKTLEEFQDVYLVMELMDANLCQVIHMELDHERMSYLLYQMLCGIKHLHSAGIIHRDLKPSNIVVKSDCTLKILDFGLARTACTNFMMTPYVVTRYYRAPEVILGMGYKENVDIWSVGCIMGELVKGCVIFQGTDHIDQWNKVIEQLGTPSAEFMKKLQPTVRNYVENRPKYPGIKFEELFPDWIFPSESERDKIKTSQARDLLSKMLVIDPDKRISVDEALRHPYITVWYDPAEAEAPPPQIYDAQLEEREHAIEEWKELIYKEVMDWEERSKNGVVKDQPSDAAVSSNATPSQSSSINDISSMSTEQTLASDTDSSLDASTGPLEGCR

[24] = tested on: HCT-116; assay: Induction of apoptosis in human HCT-116 cells assessed as viable cells at 0.1 uM incubated for > 6 hrs by annexin V/PI staining based analysis (Rvb=90.04%); format: functional; conditions: read-out: Activity
[25] = biological target: Hepatocyte growth factor receptor (Homo sapiens) (UniProt P08581); assay: Inhibition of MET (unknown origin) at 1000 nM in the presence of ATP by Kinome scan method relative to control
[26] = biological target: Dual specificity protein kinase CLK1 (Homo sapiens) (UniProt P49759); assay: Inhibition of CLK (unknown origin) in human 184-hTERT cells assessed as induction in alternative splicing effect in S6K skipped exon incubated for 6 hrs by RT-PCR analysis; format: cell-based; conditions: dose 0.2-5 µM
Sequence of Dual specificity protein kinase CLK1 (Homo sapiens) (P49759 whole entry, looked up, canonical isoform): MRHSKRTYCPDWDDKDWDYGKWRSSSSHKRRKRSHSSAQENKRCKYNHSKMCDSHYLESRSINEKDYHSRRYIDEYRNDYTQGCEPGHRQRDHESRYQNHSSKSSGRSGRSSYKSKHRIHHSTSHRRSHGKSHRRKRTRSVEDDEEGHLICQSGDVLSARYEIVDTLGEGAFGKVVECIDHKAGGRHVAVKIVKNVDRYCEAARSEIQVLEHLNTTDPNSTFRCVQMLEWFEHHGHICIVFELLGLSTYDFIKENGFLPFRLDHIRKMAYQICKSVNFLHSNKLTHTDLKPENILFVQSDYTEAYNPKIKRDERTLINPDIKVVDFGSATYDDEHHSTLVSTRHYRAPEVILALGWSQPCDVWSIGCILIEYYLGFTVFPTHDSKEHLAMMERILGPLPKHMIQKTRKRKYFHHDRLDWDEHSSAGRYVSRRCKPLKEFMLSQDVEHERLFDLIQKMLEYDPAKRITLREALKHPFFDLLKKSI
Summary of the method: (§1)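 Cells exposed to graded T3 concentrations for 6 h (chosen to avoid cytotoxicity), with a DMSO vehicle control. Total RNA was reverse-transcribed with oligo-dT primers. Targeted splice or conjoined-gene products were quantified by real-time qPCR or by targeted next-generation sequencing. Conjoined-gene isoform expression was normalized to a sequenced housekeeping gene.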

[27] = biological target: Dual specificity protein kinase CLK1 (Homo sapiens) (UniProt P49759); assay: Inhibition of CLK (unknown origin) in human 184-hTERT cells assessed as induction in alternative splicing effect in S6K skipped exon /canonical form incubated for 6 hrs by RT-PCR analysis; format: cell-based; conditions: dose 0.2-5 µM; summary of the method: as §1
[28] = biological target: Serine/threonine-protein kinase pim-1 (Homo sapiens) (UniProt P11309); assay: Inhibition of PIM1 (unknown origin) at 100 nM in the presence of ATP by Kinome scan method relative to control
[29] = biological target: Aurora kinase A (Homo sapiens) (UniProt O14965); assay: Inhibition of AURKA (unknown origin) at 100 nM in the presence of ATP by Kinome scan method relative to control
[30] = biological target: Mitogen-activated protein kinase 1 (Homo sapiens) (UniProt P28482); assay: Inhibition of MAPK1 (unknown origin) at 100 nM in the presence of ATP by Kinome scan method relative to control
Sequence of Mitogen-activated protein kinase 1 (Homo sapiens) (P28482 whole entry): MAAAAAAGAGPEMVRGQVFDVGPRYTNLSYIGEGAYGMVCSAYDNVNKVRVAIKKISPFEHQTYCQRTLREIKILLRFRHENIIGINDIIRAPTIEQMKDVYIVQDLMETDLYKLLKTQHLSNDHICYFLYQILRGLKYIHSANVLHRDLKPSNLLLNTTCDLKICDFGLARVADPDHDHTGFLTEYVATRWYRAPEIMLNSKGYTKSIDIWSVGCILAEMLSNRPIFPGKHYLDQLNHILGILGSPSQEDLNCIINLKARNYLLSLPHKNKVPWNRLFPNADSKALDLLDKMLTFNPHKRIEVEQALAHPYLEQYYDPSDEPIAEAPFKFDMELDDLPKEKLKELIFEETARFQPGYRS

[31] = tested on: HCT-116; assay: Induction of apoptosis in human HCT-116 cells assessed as early apoptosis at 10 uM incubated for > 6 hrs by annexin V/PI staining based analysis (Rvb=3.29%); format: functional

Sequence of Dual specificity mitogen-activated protein kinase kinase 1 (Homo sapiens) (Q02750 whole entry): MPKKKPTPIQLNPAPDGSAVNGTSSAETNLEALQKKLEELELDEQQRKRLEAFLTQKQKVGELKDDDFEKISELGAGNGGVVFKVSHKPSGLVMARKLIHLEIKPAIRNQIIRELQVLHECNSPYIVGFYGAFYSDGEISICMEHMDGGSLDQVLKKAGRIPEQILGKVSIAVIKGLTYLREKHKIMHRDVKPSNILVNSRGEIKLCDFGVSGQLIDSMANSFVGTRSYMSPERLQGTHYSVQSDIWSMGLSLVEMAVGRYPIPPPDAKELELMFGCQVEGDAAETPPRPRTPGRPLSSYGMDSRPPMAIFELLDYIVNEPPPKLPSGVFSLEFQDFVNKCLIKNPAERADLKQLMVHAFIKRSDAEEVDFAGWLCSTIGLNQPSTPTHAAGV

CN1CCN(C(=O)C(C)(C)c2ccc(C(=O)Nc3cn4cc(-c5ccncc5)ccc4n3)cc2)CC1 [T3-CLK]
inhibition [1]: 11%
Activity [2]: 21.3%
Activity [3]: 41%
IC50 [4]: 230 nM
inhibition [5]: 74%
Activity [6]: 41.2%
Activity [7]: 8.29%
viability at 0.5 µM [8]: 89.4%
inhibition [9]: -8%
Activity [10]: 40.7%
inhibition [11]: 4%
inhibition [12]: -2%
inhibition [13]: 12%
inhibition [14]: 9%
inhibition [15]: -4%
Activity [16]: 1.7%
inhibition [17]: 63%
Activity [18]: 20.5%
inhibition [19]: -2%
Activity [20]: 46%
inhibition [21]: -3%
viability at 10 µM [22]: 87.3%
inhibition [23]: 3%
viability at 0.1 µM [24]: 87.8%
inhibition [25]: -7%
inhibition [26]: Dose-Dependent Effect
inhibition [27]: Dose-Dependent Effect
inhibition [28]: 16%
inhibition [29]: 5%
inhibition [30]: 3%
Activity [31]: 3.7%
